We go through 48 compounds from ChEMBL document CHEMBL1671845, “Inhibitors of HCV NS5A: From Iminothiazolidinones to Symmetrical Stilbenes” (ACS Med Chem Lett, 2011).

Usually EC50 stands for the concentration needed to bring the measured effect to its halfway point. The term CC50 denotes the concentration at which the toxic effect on the cells reaches its halfway point. A lower CC50 goes with greater toxicity to the cells.

The first series has as its system Hepatitis C virus. The series is described as follows: Antiviral activity against HCV1b infected in human HuH7 cells assessed as inhibition of viral replication after 72 hrs by FRET assay. It is filed as functional, organism-based, Hepacivirus hominis. Conditions: genotype 1b, Huh-7, 72 h. In short, it runs like this: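 Dual-replicon screen pairing an HCV genotype 1b replicon with a bovine viral diarrhea virus replicon, run in high-throughput mode. Results are reported as EC50.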
Take `CCc1ccc(/N=C2\SC(c3ccc(NC(=O)[C@@H]4CCCN4C(=O)OCc4ccccc4)cc3)C(=O)N2Cc2ccco2)cc1` (stereo partly drawn): the EC50 came out at 1800 nM.

On to `O=C(Nc1ccc(C2S/C(=N\c3cccc(F)c3)N(Cc3ccc(F)c(F)c3F)C2=O)cc1)[C@@H]1CCCN1C(=O)OCc1ccccc1` (stereo partly drawn), for which the EC50 was 600 nM.

On to `O=C(Nc1ccc(C2S/C(=N\c3cccc(F)c3)N(Cc3ccco3)C2=O)cc1)[C@@H]1CCCN1C(=O)OCc1ccccc1` (stereo partly drawn), for which the EC50 was determined as 110 nM.

With `CC[C@@H](C)[C@H](NC(=O)OCc1ccccc1)C(=O)Nc1ccc(C2S/C(=N\c3cccc(F)c3)N(Cc3ccco3)C2=O)cc1` (stereo partly drawn), the EC50 is 6000 nM.

Take `C[C@H](NC(=O)OCc1ccccc1)C(=O)Nc1ccc(C2S/C(=N\c3ccc(C(F)(F)F)c(F)c3)N(Cc3ccco3)C2=O)cc1` (stereo partly drawn): the EC50 was determined as 2500 nM.

Take `C[C@H](NC(=O)OCc1ccccc1)C(=O)Nc1ccc(C2S/C(=N\c3cccc4ncccc34)N(Cc3ccco3)C2=O)cc1` (stereo partly drawn): the EC50 was found to be 20 nM.

For `C[C@H](NC(=O)OCc1ccccc1)C(=O)Nc1ccc(C2S/C(=N\c3cccc4c3OCCO4)N(Cc3ccco3)C2=O)cc1` (stereo partly drawn), the EC50 amounted to 10 nM.

With `O=C(Nc1ccc(C2S/C(=N\c3cccc(F)c3)N(Cc3ccccn3)C2=O)cc1)[C@@H]1CCCN1C(=O)OCc1ccccc1` (stereo partly drawn), the EC50 amounted to 2 nM.

`C[C@@H](NC(=O)OCc1ccccc1)C(=O)Nc1ccc(C2S/C(=N\c3cccc(F)c3)N(Cc3ccco3)C2=O)cc1` (stereo partly drawn): the EC50 stood at 96000 nM.

Turning to `O=C(Nc1ccc(C2S/C(=N\c3ccc(N4CCOCC4)cc3)N(Cc3ccco3)C2=O)cc1)[C@@H]1CCCN1C(=O)OCc1ccccc1` (stereo partly drawn), the EC50 was 20 nM.

On to `C[C@H](NC(=O)Cc1ccccc1)C(=O)Nc1ccc(C2S/C(=N\c3cccc(F)c3)N(Cc3ccco3)C2=O)cc1` (stereo partly drawn), for which the 50% effective concentration (EC50) was 6 nM.

Turning to `O=C(Nc1ccc(C2S/C(=N\c3cccc4c3OCCO4)N(Cc3ccco3)C2=O)cc1)[C@@H]1CCCN1C(=O)OCc1ccccc1` (stereo partly drawn), the EC50 is 9 nM.

Consider `C[C@H](NC(=O)OCc1ccccc1)C(=O)Nc1ccc(C2S/C(=N\c3ccc(Cl)cc3)N(Cc3ccco3)C2=O)cc1` (stereo partly drawn), for which the EC50 was 510 nM.

Turning to `C[C@H](NC(=O)OCc1ccccc1)C(=O)Nc1ccc(C2S/C(=N\c3cccc(F)c3)N(Cc3ccco3)C2=O)cc1` (stereo partly drawn), the EC50 is 580 nM.

Consider `O=C(Nc1ccc(C2S/C(=N\c3cccc(F)c3)N(Cc3ccco3)C2=O)cc1)[C@@H]1CCCN1C(=O)Cc1ccccc1` (stereo partly drawn), for which the EC50 worked out at 23 nM.

As for `O=C(N[C@@H](CSCc1ccccc1)C(=O)Nc1ccc(C2S/C(=N\c3cccc(F)c3)N(Cc3ccco3)C2=O)cc1)OCc1ccccc1` (stereo partly drawn), the EC50 was > 50000 nM.

`O=C(Nc1ccc(C2S/C(=N\c3ccc(Cl)cc3)N(Cc3ccco3)C2=O)cc1)[C@@H]1CCCN1C(=O)OCc1ccccc1` (stereo partly drawn): the EC50 came out at 1170 nM.

Consider `O=C(Nc1ccc(C2S/C(=N\c3cccc(F)c3)N(Cc3cnccn3)C2=O)cc1)[C@@H]1CCCN1C(=O)OCc1ccccc1` (stereo partly drawn), for which the EC50 was determined as 38 nM.

Regarding `O=C(Nc1ccc(/C=C/c2ccc(NC(=O)[C@H]3CCCN3C(=O)Cc3ccccc3)cc2)cc1)[C@H]1CCCN1C(=O)Cc1ccccc1`, the EC50 is > 10000 nM.

`C[C@H](NC(=O)OCc1ccccc1)C(=O)Nc1ccc(C2S/C(=N\c3cccc(F)c3)N(Cc3cnccn3)C2=O)cc1` (stereo partly drawn): the EC50 stood at 25 nM.

In the case of `C[C@H](NC(=O)OCc1ccccc1)C(=O)Nc1ccc(C2S/C(=N\c3cccc(F)c3)N(Cc3cccnc3)C2=O)cc1` (stereo partly drawn), the EC50 is 26 nM.

As for `CC(OCc1ccccc1)C(=O)Nc1ccc(C2S/C(=N\c3cccc(F)c3)N(Cc3ccco3)C2=O)cc1` (stereo not drawn), the EC50 was 132000 nM.

As to `N#Cc1ccc(/N=C2\SC(c3ccc(NC(=O)[C@@H]4CCCN4C(=O)OCc4ccccc4)cc3)C(=O)N2Cc2ccco2)cc1` (stereo partly drawn), the EC50 came out at 86 nM.

On to `O=C(Nc1ccc(C2S/C(=N\c3cccc(F)c3)N(Cc3ccco3)C2=O)cc1)OCc1ccccc1` (stereo not drawn), for which the EC50 is 150000 nM.

For the compound `C[C@H](NC(=O)CCc1ccccc1)C(=O)Nc1ccc(C2S/C(=N\c3cccc(F)c3)N(Cc3ccco3)C2=O)cc1` (stereo partly drawn), the EC50 is 3100 nM.

On to `C[C@H](NC(=O)OCc1ccccc1)C(=O)Nc1ccc(C2S/C(=N\c3ccc(N4CCOCC4)cc3)N(Cc3ccco3)C2=O)cc1` (stereo partly drawn), for which the EC50 came out at 15 nM.

For the compound `O=C(CCc1ccccc1)Nc1ccc(C2S/C(=N\c3cccc(F)c3)N(Cc3ccco3)C2=O)cc1` (stereo not drawn), the EC50 was determined as 75000 nM.

As for `O=C(Nc1ccc(C2S/C(=N\c3ccc(C(F)(F)F)c(F)c3)N(Cc3ccco3)C2=O)cc1)[C@@H]1CCCN1C(=O)OCc1ccccc1` (stereo partly drawn), the EC50 came out at 2200 nM.

Consider `C[C@H](NC(=O)OCc1ccccc1)C(=O)Nc1ccc(C2S/C(=N\c3cccc(F)c3)N(Cc3ccccn3)C2=O)cc1` (stereo partly drawn), for which the EC50 was found to be 35 nM.

In the case of `C[C@H](NC(=O)c1ccccc1)C(=O)Nc1ccc(C2S/C(=N\c3cccc(F)c3)N(Cc3ccco3)C2=O)cc1` (stereo partly drawn), the EC50 came out at 1900 nM.

For `O=C(Nc1ccc(C2S/C(=N\c3cccc(F)c3)N(Cc3ccco3)C2=O)cc1)[C@@H]1CCCN1C(=O)c1ccccc1` (stereo partly drawn), the EC50 stood at 7900 nM.

Turning to `O=C(Nc1ccc(C2S/C(=N\c3cccc(F)c3)N(Cc3ccco3)C2=O)cc1)[C@@H]1CCCN1C(=O)CCc1ccccc1` (stereo partly drawn), the EC50 amounted to 5100 nM.

As for `O=C(N[C@@H](Cc1ccccc1)C(=O)Nc1ccc(C2S/C(=N\c3cccc(F)c3)N(Cc3ccco3)C2=O)cc1)OCc1ccccc1` (stereo partly drawn), the EC50 is > 50000 nM.

Consider `C[C@H](NC(=O)OCc1ccccc1)C(=O)Nc1ccc(C2S/C(=N\c3cccc(F)c3)N(Cc3ccc(F)c(F)c3F)C2=O)cc1` (stereo partly drawn), for which the EC50 amounted to 550 nM.

Turning to `O=C(Nc1ccc(C2S/C(=N\c3cccc(F)c3)N(Cc3ccco3)C2=O)cc1)[C@H]1CCCN1C(=O)OCc1ccccc1` (stereo partly drawn), the EC50 stood at 6500 nM.

As to `O=C(Nc1ccc(/C=C/c2ccc(NC(=O)[C@H]3CCCN3C(=O)OCc3ccccc3)cc2)cc1)[C@H]1CCCN1C(=O)OCc1ccccc1`, the 50% effective concentration (EC50) was > 10000 nM.

As to `O=C(CNC(=O)OCc1ccccc1)Nc1ccc(C2S/C(=N\c3cccc(F)c3)N(Cc3ccco3)C2=O)cc1` (stereo not drawn), the EC50 came out at 5000 nM.

As for `O=C(Nc1ccc(/C=C/c2ccc(NC(=O)[C@@H]3CCCN3C(=O)Cc3ccccc3)cc2)cc1)[C@@H]1CCCN1C(=O)Cc1ccccc1`, the EC50 is 0.086 nM.

As to `O=C(Nc1ccc(C2S/C(=N\c3ccc(C(F)(F)F)cc3)N(Cc3ccco3)C2=O)cc1)[C@@H]1CCCN1C(=O)OCc1ccccc1` (stereo partly drawn), the EC50 is 980 nM.

As for `COC(=O)CCCC(=O)Nc1ccc(C2S/C(=N\c3cccc(F)c3)N(Cc3ccco3)C2=O)cc1` (stereo not drawn), the EC50 is 150000 nM.

With `CC(C)(C)OC[C@H](NC(=O)OCc1ccccc1)C(=O)Nc1ccc(C2S/C(=N\c3cccc(F)c3)N(Cc3ccco3)C2=O)cc1` (stereo partly drawn), the EC50 was > 50000 nM.

In the case of `C[C@H](NC(=O)OCc1ccccc1)C(=O)Nc1ccc(C2S/C(=N\c3cccc(F)c3)N(CC3CCCO3)C2=O)cc1` (stereo partly drawn), the EC50 was 650 nM.

Consider `C[C@H](NC(=O)OCc1ccccc1)C(=O)Nc1ccc(C2S/C(=N\c3ccc(C(F)(F)F)cc3)N(Cc3ccco3)C2=O)cc1` (stereo partly drawn), for which the EC50 came out at 2200 nM.

As to `C[C@H](NC(=O)OCc1ccccc1)C(=O)Nc1ccc(C2S/C(=N\c3ccc(C#N)cc3)N(Cc3ccco3)C2=O)cc1` (stereo partly drawn), the EC50 amounted to 37 nM.

On to `CCc1ccc(/N=C2\SC(c3ccc(NC(=O)[C@H](C)NC(=O)OCc4ccccc4)cc3)C(=O)N2Cc2ccco2)cc1` (stereo partly drawn), for which the EC50 came out at 1500 nM.

In the case of `O=C(COCc1ccccc1)Nc1ccc(C2S/C(=N\c3cccc(F)c3)N(Cc3ccco3)C2=O)cc1` (stereo not drawn), the EC50 is 61000 nM.

Turning to `O=C(Nc1ccc(/C=C/c2ccc(NC(=O)[C@@H]3CCCN3C(=O)OCc3ccccc3)cc2)cc1)[C@@H]1CCCN1C(=O)OCc1ccccc1`, the EC50 stood at 10 nM.

Turning to `O=C(Nc1ccc(C2S/C(=N\c3cccc4ncccc34)N(Cc3ccco3)C2=O)cc1)[C@@H]1CCCN1C(=O)OCc1ccccc1` (stereo partly drawn), the EC50 worked out at 10 nM.

System in the next series: not listed separately
The series is described as follows: Cytotoxicity against human HuH7 cells. The class given is cell-based, Huh-7.
Settings: not given
Consider `C[C@H](NC(=O)OCc1ccccc1)C(=O)Nc1ccc(C2S/C(=N\c3cccc(F)c3)N(Cc3ccco3)C2=O)cc1` (stereo partly drawn), for which the CC50 is > 100000 nM.

System in another series: not listed separately
The series is described as follows: Chemical stability of the compound in DMSO assessed as conversion of (2S)-N-(4-(3-(3-Fluorophenyl)-1-(furan-2-ylmethyl)-4-hydroxy-5-oxo-2- thioxoimidazolidin-4-yl)phenyl)-2-(2-phenylacetamido)propanamide by HPLC analysis. The class given is physicochemical.
Settings: not given
As to `C[C@H](NC(=O)Cc1ccccc1)C(=O)Nc1ccc(C2S/C(=N\c3cccc(F)c3)N(Cc3ccco3)C2=O)cc1` (stereo partly drawn), the Stability result was “Unstable”.

As for `C[C@H](NC(=O)OCc1ccccc1)C(=O)Nc1ccc(C2S/C(=N\c3cccc(F)c3)N(Cc3ccco3)C2=O)cc1` (stereo partly drawn), the Stability entry is on record as “Unstable”.

System in another series: not listed separately
Briefly: Chemical stability of the compound in DMSO assessed as conversion of (2S)-1-(4-(3-(3-fluorophenyl)-1-(furan-2-ylmethyl)-4-hydroxy-5-oxo-2-thioxoimidazolidin- 4-yl)phenylamino)-1-oxopropan-2-ylcarbamate after 18 hrs by HPLC analysis. It is filed as physicochemical.
Settings: not given
For the compound `C[C@H](NC(=O)Cc1ccccc1)C(=O)Nc1ccc(C2S/C(=N\c3cccc(F)c3)N(Cc3ccco3)C2=O)cc1` (stereo partly drawn), the Stability entry is recorded as “Unstable”.

As for `C[C@H](NC(=O)OCc1ccccc1)C(=O)Nc1ccc(C2S/C(=N\c3cccc(F)c3)N(Cc3ccco3)C2=O)cc1` (stereo partly drawn), the Stability entry is recorded as “Unstable”.
